In ChEMBL document CHEMBL1149243, “Lactams as EP4 prostanoid receptor agonists. 3. Discovery of N-ethylbenzoic acid 2-pyrrolidinones as subtype selective agents” (J Med Chem, 2004):

Key:
[1] = Volume of distribution in Wistar Han rat at 1 mg/kg, iv; assay type: ADME, organism-based; design: dose 1 mg/kg, route intravenous; conditions: in vivo, read-out: Vbeta
Outline: (§1)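 Single i.v. dose of 1.0 mg/kg lactam; parent compound in plasma quantified by LC-MS/MS with detection down to 0.1 ng/mL. Reported values are averages after i.v. dosing.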

[2] = target: T1, Prostaglandin E2 receptor EP4 subtype (Homo sapiens, UniProt P35408); experiment: Functional activity at human EP4 receptor
[3] = target: T2, Prostaglandin E2 receptor EP1 subtype (Homo sapiens, UniProt P34995); experiment: Binding affinity to human EP1 receptor
T2 sequence (P34995 whole entry): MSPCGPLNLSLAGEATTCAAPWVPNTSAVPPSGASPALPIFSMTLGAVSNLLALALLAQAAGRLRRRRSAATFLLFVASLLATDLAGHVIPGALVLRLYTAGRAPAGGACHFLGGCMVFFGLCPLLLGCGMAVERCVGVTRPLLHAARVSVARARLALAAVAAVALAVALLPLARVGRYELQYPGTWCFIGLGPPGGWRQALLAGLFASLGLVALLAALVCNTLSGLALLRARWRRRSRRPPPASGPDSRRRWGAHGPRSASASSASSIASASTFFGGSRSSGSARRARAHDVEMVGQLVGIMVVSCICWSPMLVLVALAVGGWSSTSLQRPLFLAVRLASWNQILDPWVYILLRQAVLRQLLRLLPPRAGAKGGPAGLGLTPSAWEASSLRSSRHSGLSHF

[4] = target: T3, Prostaglandin E2 receptor EP3 subtype (Homo sapiens, UniProt P43115); experiment: Binding affinity to human EP3 receptor
T3 sequence (P43115 whole entry): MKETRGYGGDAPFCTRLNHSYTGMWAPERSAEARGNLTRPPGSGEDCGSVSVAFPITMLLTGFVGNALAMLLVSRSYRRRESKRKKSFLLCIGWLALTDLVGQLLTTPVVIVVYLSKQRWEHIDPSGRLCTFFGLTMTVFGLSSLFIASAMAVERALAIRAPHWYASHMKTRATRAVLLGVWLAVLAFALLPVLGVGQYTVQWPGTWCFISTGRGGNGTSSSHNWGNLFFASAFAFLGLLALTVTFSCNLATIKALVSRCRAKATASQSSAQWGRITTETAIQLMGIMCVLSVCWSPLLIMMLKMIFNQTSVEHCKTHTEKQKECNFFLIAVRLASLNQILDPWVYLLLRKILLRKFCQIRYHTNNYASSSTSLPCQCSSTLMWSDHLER

[5] = Half life in Wistar Han rat at 1 mg/kg, iv; assay type: ADME, organism-based; design: dose 1 mg/kg, route intravenous; conditions: in vivo; outline: as §1
[6] = target: T1, Prostaglandin E2 receptor EP4 subtype; experiment: Binding affinity to human EP4 receptor
[7] = Clearance in Wistar Han rat at 1 mg/kg, iv; assay type: ADME, organism-based; design: dose 1 mg/kg, route intravenous; conditions: in vivo; outline: as §1
[8] = target: Prostaglandin E2 receptor EP2 subtype (Homo sapiens, UniProt P43116); experiment: Binding affinity to human EP2 receptor
Sequence of Prostaglandin E2 receptor EP2 subtype (P43116 whole entry): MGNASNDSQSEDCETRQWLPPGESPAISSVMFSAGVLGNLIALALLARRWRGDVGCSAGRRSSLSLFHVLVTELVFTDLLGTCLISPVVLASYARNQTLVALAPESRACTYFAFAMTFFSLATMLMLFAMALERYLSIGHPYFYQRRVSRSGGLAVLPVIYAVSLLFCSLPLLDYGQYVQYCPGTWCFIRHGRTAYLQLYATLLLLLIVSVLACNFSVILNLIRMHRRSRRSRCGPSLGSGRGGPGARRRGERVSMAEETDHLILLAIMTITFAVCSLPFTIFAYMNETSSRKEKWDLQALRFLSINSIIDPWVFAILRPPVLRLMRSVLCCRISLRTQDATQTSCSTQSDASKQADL

T1 sequence (P35408 whole entry): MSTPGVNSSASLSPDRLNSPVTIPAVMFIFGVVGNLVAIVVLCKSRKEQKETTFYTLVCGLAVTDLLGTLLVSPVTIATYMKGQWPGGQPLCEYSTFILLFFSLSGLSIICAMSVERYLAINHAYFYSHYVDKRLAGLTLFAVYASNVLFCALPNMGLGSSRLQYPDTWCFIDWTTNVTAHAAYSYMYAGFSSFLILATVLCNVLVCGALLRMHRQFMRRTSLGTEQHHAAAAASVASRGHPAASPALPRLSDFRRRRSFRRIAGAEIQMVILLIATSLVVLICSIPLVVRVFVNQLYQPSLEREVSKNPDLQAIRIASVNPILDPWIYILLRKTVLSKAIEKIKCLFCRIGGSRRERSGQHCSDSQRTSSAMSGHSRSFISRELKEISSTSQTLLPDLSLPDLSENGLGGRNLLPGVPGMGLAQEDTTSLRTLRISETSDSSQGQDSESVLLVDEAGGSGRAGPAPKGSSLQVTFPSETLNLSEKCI

SMILES | Vd [1] | EC50 [2] | Ki [3] | Ki [4] | half-life [5] | Ki [6] | clearance [7] | Ki [8]
CCCCC[C@H](O)/C=C/[C@H]1CCC(=O)N1CCCCOCC(=O)O | 1.5 L/kg |  |  |  |  |  |  | 
CCCCC[C@H](O)/C=C/[C@H]1CCC(=O)N1CCSCCCC(=O)O |  | 17 nM (agonist) |  | 1900 nM (antagonist) | 45.6 min | 3.8 nM (antagonist) | 0.63 L/h/kg | 4700 nM (antagonist)
CCCCC[C@H](O)/C=C/[C@H]1CCC(=O)N1CCc1ccc(C(=O)O)s1 |  | 12 nM (agonist) |  | > 100000 nM |  | 6.9 nM (antagonist) |  | 3700 nM (antagonist)
CCCCC[C@H](O)/C=C/[C@H]1CCC(=O)N1CCCCCCC(=O)O | 6.9 L/kg |  |  |  | 52.2 min |  | 5.5 L/h/kg | 

Further lines, results first:

Vd [1] | EC50 [2] | Ki [3] | Ki [4] | half-life [5] | Ki [6] | clearance [7] | Ki [8] | SMILES
 | 0.04 nM (agonist) | 18000 nM | 54000 nM |  |  |  |  | Cc1cc(Cl)ccc1-c1cccc([C@H](O)CC[C@H]2CCC(=O)N2CCc2ccc(C(=O)O)cc2)c1
 | 11 nM (agonist) | > 100000 nM | 11000 nM | 46.8 min | 2.9 nM (antagonist) | 2.5 L/h/kg |  | CCCCC[C@H](O)/C=C/[C@H]1CCC(=O)N1CCc1ccc(C(=O)O)cc1
 | 0.2 nM (agonist) |  | 79000 nM |  | 1 nM (antagonist) |  | 75 nM (antagonist) | O=C(O)c1ccc(CCN2C(=O)CC[C@@H]2/C=C/[C@@H](O)CCC2CCC2)cc1
 | 5.9 nM (agonist) |  | > 100000 nM |  | 0.7 nM (antagonist) |  | 2500 nM (antagonist) | COCc1cccc(C[C@H](O)/C=C/[C@H]2CCC(=O)N2CCc2ccc(C(=O)O)cc2)c1
 | 150 nM (agonist) |  | 77000 nM |  | 18 nM (antagonist) |  | 220 nM (antagonist) | O=C(O)c1ccc(CCN2C(=O)CC[C@@H]2CC[C@@H](O)CCC2CCC2)cc1
15.3 L/kg | 130 nM (agonist) |  | 90300 nM | 210 min | 17 nM (antagonist) | 3 L/h/kg | 35 nM (antagonist) | CCCCC[C@H](O)CC[C@H]1CCC(=O)N1CCc1ccc(C(=O)O)cc1
